# Laboratory results reported in ChEMBL document CHEMBL4368909, “Identification of Dihydrofuro[3,4- d]pyrimidine Derivatives as Novel HIV-1 Non-Nucleoside Reverse Transcriptase Inhibitors with Promising Antiviral Activities and Desirable Physicochemical Properties” (J Med Chem, 2019).
# What was measured:
# [1] = tested on: Human immunodeficiency virus 1; test: Antiviral activity against wild type HIV1 3B infected in human MT4 cells assessed as reduction in virus-induced cytopathic effect after 5 days by MTT assay; format: functional, organism-based; conditions: Human immunodeficiency virus 1, 3B, MT4, 120 h
# [2] = tested on: Human immunodeficiency virus 1; test: Antiviral activity against HIV1 RES056 infected in human MT4 cells assessed as reduction in virus-induced cytopathic effect after 5 days by MTT assay; format: functional, organism-based; conditions: Human immunodeficiency virus 1, RES056, MT4, 120 h
# MT4 = test: Cytotoxicity against human MT4 cells after 5 days by MTT assay; format: cell-based; conditions: mt4, 120 h
# [3] = Selectivity ratio of CC50 for human MT4 cells to EC50 for HIV1 3B infected in human MT4 cells; format: toxicity, cell-based; conditions: read-out: Ratio CC50/EC50
# [4] = Selectivity ratio of CC50 for human MT4 cells to EC50 for HIV1 RES056 infected in human MT4 cells; format: toxicity, cell-based; conditions: read-out: Ratio CC50/EC50
# [5] = target: Human immunodeficiency virus type 1 reverse transcriptase (Human immunodeficiency virus 1, UniProt Q72547); test: Inhibition of recombinant HIV1 reverse transcriptase using (DIG)-dUTP and biotin-labeled dNTPs as substrate after 1 hr by ELISA
# [6] = tested on: Human immunodeficiency virus 2; test: Antiviral activity against HIV2 ROD infected in human MT4 cells assessed as reduction in virus-induced cytopathic effect after 5 days by MTT assay; conditions: Human immunodeficiency virus 2, ISOLATE ROD, MT4, 120 h
# [7] = tested on: Human immunodeficiency virus 1; test: Antiviral activity against HIV1 harboring reverse transcriptase L100I mutant infected in human MT4 cells assessed as reduction in virus-induced cytopathic effect after 5 days by MTT assay; format: functional, organism-based; conditions: Human immunodeficiency virus 1, MT4, 120 h
# [8] = tested on: Human immunodeficiency virus 1; test: Antiviral activity against HIV1 harboring reverse transcriptase K103N mutant infected in human MT4 cells assessed as reduction in virus-induced cytopathic effect after 5 days by MTT assay; format: functional, organism-based; conditions: Human immunodeficiency virus 1, MT4, 120 h
# [9] = tested on: Human immunodeficiency virus 1; test: Antiviral activity against HIV1 harboring reverse transcriptase Y181C mutant infected in human MT4 cells assessed as reduction in virus-induced cytopathic effect after 5 days by MTT assay; format: functional, organism-based; conditions: Human immunodeficiency virus 1, MT4, 120 h
# [10] = tested on: Human immunodeficiency virus 1; test: Antiviral activity against HIV1 harboring reverse transcriptase Y188L mutant infected in human MT4 cells assessed as reduction in virus-induced cytopathic effect after 5 days by MTT assay; format: functional, organism-based; conditions: Human immunodeficiency virus 1, MT4, 120 h
# [11] = tested on: Human immunodeficiency virus 1; test: Antiviral activity against HIV1 harboring reverse transcriptase E138K mutant infected in human MT4 cells assessed as reduction in virus-induced cytopathic effect after 5 days by MTT assay; format: functional, organism-based; conditions: Human immunodeficiency virus 1, MT4, 120 h
# [12] = tested on: Human immunodeficiency virus 1; test: Antiviral activity against HIV1 harboring reverse transcriptase F227L/V106A double mutant infected in human MT4 cells assessed as reduction in virus-induced cytopathic effect after 5 days by MTT assay; format: functional, organism-based; conditions: Human immunodeficiency virus 1, MT4, 120 h
# [13] = tested on: Human immunodeficiency virus 1; test: Resistance factor, ratio of EC50 for HIV1 harboring reverse transcriptase L100I mutant to EC50 for wild type HIV1; format: functional
# Summary of the method: (§1)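 The resistance factor is the EC50 against the mutant strain divided by the EC50 against wild-type HIV-1. Both were measured in MT-4 cells by MTT read-out of protection from virus-induced cytopathicity.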
# [14] = tested on: Human immunodeficiency virus 1; test: Resistance factor, ratio of EC50 for HIV1 harboring reverse transcriptase K103N mutant to EC50 for wild type HIV1; format: functional; summary of the method: as §1
# [15] = tested on: Human immunodeficiency virus 1; test: Resistance factor, ratio of EC50 for HIV1 harboring reverse transcriptase Y181C mutant to EC50 for wild type HIV1; format: functional; summary of the method: as §1
# [16] = tested on: Human immunodeficiency virus 1; test: Resistance factor, ratio of EC50 for HIV1 harboring reverse transcriptase Y188L mutant to EC50 for wild type HIV1; format: functional; summary of the method: as §1
# [17] = tested on: Human immunodeficiency virus 1; test: Resistance factor, ratio of EC50 for HIV1 harboring reverse transcriptase E138K mutant to EC50 for wild type HIV1; format: functional; summary of the method: as §1
# [18] = tested on: Human immunodeficiency virus 1; test: Resistance factor, ratio of EC50 for HIV1 harboring reverse transcriptase F227L/V106A double mutant to EC50 for wild type HIV1; format: functional; summary of the method: as §1
# [19] = Aqueous solubility of the compound at pH at 7.4 by HPLC analysis; format: physicochemical; conditions: buffer, pH 7.4
# Summary of the method: (§2)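 Aqueous solubility read by HPLC in buffer at pH 2.0, 7.0 or 7.4.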
# [20] = tested on: Human immunodeficiency virus 1; test: Antiviral activity against HIV1 NL4-3 infected in human TZM-bl cells after 2 days by luciferase-bright glo assay; format: functional, organism-based; conditions: Human immunodeficiency virus 1, NL4-3, TZM-bl, 48 h
# TZM = test: Cytotoxicity against human TZM-bl cells after 4 days by XTT assay; format: cell-based; conditions: 96 h
# [21] = Selectivity ratio of CC50 for human TZM-bl cells to EC50 for HIV1 NL4-3 infected in human TZM-bl cells; format: toxicity, cell-based; conditions: read-out: Ratio CC50/EC50
# Summary of the method: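 The selectivity index is CC50/EC50 in TZM-bl cells against NL4-3. […] The highest concentration tested was 125 ng/mL.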
# [22] = Aqueous solubility of the compound at pH at 7 by HPLC analysis; format: physicochemical; conditions: buffer, pH 7; summary of the method: as §2
# [23] = Aqueous solubility of the compound at pH at 2 by HPLC analysis; format: physicochemical; conditions: buffer, pH 2; summary of the method: as §2
# [24] = Aqueous solubility of the compound in FASSIF by HPLC analysis; format: physicochemical; conditions: simulated gi fluid
# Summary of the method: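 Solubility read by HPLC in fasted state simulated intestinal fluid (FaSSIF).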
Compound,EC50 [1],EC50 [2],CC50 (MT4),selectivity ratio [3],selectivity ratio [4],IC50 [5],EC50 [6],also measured
Cc1cc(C#N)cc(C)c1Oc1nc(NC2CCN(Cc3ccc(S(N)(=O)=O)cc3)CC2)nc2c1CSC2,37.2 nM,734 nM,26600 nM,715,36,410 nM,≥ 26700 nM,
Cc1cc(C#N)cc(C)c1Oc1nc(NC2CCN(Cc3ccc(S(C)(=O)=O)cc3)CC2)nc2c1SCC2,5.9 nM,46.6 nM,11900 nM,2020,257,130 nM,13500 nM,
Cc1cc(C#N)cc(C)c1Oc1nc(NC2CCN(Cc3ccc(S(N)(=O)=O)cc3)CC2)nc2c1CCC2,1.1 nM,25.8 nM,> 234000 nM,,,91 nM,58300 nM,EC50 [7]: 5.9 nM; EC50 [8]: 11 nM; EC50 [9]: 14.2 nM; EC50 [10]: 14 nM; EC50 [11]: 42.3 nM; EC50 [12]: 35.6 nM; Ratio EC50 [13]: 5.3; Ratio EC50 [14]: 10; Ratio EC50 [15]: 12.9; Ratio EC50 [16]: 12.7; Ratio EC50 [17]: 38.4; Ratio EC50 [18]: 32.3
Cc1cc(C#N)cc(C)c1Oc1nc(NC2CCN(Cc3ccc([N+](=O)[O-])cc3)CC2)nc2c1CCC2,14.5 nM,941 nM,8730 nM,599,9,241 nM,> 8730 nM,
Cc1cc(C#N)cc(C)c1Oc1nc(NC2CCN(Cc3ccncc3)CC2)nc2c1CCCC2,8.6 nM,172 nM,75800 nM,8750,440,72 nM,21700 nM,
Cc1cc(C#N)cc(C)c1Oc1nc(NC2CCN(Cc3ccc(S(C)(=O)=O)cc3)CC2)nc2c1CCC2,4.9 nM,187 nM,7450 nM,1500,40,157 nM,41800 nM,
Cc1cc(C#N)cc(C)c1Oc1nc(NC2CCN(Cc3ccc(S(N)(=O)=O)cc3)CC2)nc2ccsc12,,,,,,,,solubility [19]: < 1 µg/mL; EC50 [20]: 1.16 nM; CC50 (TZM): > 227 nM; selectivity ratio [21]: 196; solubility [22]: 0.05 µg/mL; solubility [23]: 190 µg/mL; solubility [24]: 1.24 µg/mL
Cc1cc(C#N)cc(C)c1Oc1nc(NC2CCN(Cc3ccc(S(N)(=O)=O)cc3)CC2)nc2c1SCCC2,2.7 nM,40.6 nM,≥ 148000 nM,,,,> 148000 nM,EC50 [7]: 12.9 nM; EC50 [8]: 5.2 nM; EC50 [9]: 10.4 nM; EC50 [10]: 8 nM; EC50 [11]: 8.5 nM; EC50 [12]: 22.3 nM; Ratio EC50 [13]: 4.7; Ratio EC50 [14]: 1.9; Ratio EC50 [15]: 3.8; Ratio EC50 [16]: 3; Ratio EC50 [17]: 3.1; Ratio EC50 [18]: 8.3
Cc1cc(C#N)cc(C)c1Oc1nc(NC2CCN(Cc3cccc(C(N)=O)c3)CC2)nc2c1CCCC2,6.5 nM,3150 nM,158000 nM,24400,50,101 nM,> 158000 nM,
Cc1cc(C#N)cc(C)c1Oc1nc(NC2CCN(Cc3ccc([N+](=O)[O-])cc3)CC2)nc2c1SCC2,8 nM,495 nM,6180 nM,770,12,175 nM,> 6180 nM,
Cc1cc(C#N)cc(C)c1Oc1nc(NC2CCN(Cc3cccc(C(N)=O)c3)CC2)nc2c1CCC2,2 nM,26800 nM,205000 nM,124000,9,241 nM,> 205000 nM,
Cc1cc(C#N)cc(C)c1Oc1nc(NC2CCN(Cc3ccc(S(C)(=O)=O)cc3)CC2)nc2c1CSC2,3.8 nM,170 nM,45300 nM,11700,259,91 nM,≥ 22700 nM,
Cc1cc(C#N)cc(C)c1Oc1nc(NC2CCN(Cc3ccc([N+](=O)[O-])cc3)CC2)nc2c1CCCC2,77.4 nM,6900 nM,29100 nM,376,4,94 nM,> 29100 nM,
Cc1cc(C#N)cc(C)c1Oc1nc(NC2CCN(Cc3ccc([N+](=O)[O-])cc3)CC2)nc2c1CSC2,11.5 nM,1140 nM,27100 nM,2340,24,129 nM,> 27100 nM,
